This is a sample that favours compounds with a hit; in the whole collection about 2.9% have one here.
MEKK3 PB1 HTS: modulators (inhibitors or enhancers) of MEK5 binding to human MEKK3 PB1 domain. binding response (% of control), % at 10 µM. hit rate 1.4% among 290,000. Q99759. AID 1529. bead-based flow cytometry, Alexa488-MEK5 binding to MEKK3; actives lie on both sides; 0 = blocked by unlabeled MEK5, 100 = vehicle;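 active = binding response more than 3 SD above or below the average of its plate-row segment, actives on both sides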;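 note: Alexa488 bead fluorescence after subtracting the streptavidin-only scavenger bead signal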
MEKK2 WT-MEK5: raises or lowers MEK5 binding to wildtype human MEKK2 PB1 domain; bead flow cytometry, Alexa488-MEK5 binding to MEKK2 WT; actives lie on both sides; binding response (% of control), % at 10 µM; hit rate 1.1% among 290,000; AID 1531; in the data active = binding response below about 67% or above about 130%
UBC13 polyUb: blocks human UBC13 polyubiquitin chain formation. P61088. TR-FRET. inhibition, % at 20 µM. hit rate 0.47% among 330,000. AID 485273; in the data active = inhibition above about 45%, passing the limit was not always enough
Apaf-1 inh: blocks human Apaf-1 apoptosome activity | AID 489030 | reconstituted apoptosome caspase-3 activity, DEVD-Rh110 fluorescence | O14727 | inhibition, % at 20 µM | hit rate 0.71% among 330,000; active = inhibition of at least 40% at 20 µM;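 note: plate controls were DMSO wells for no effect and DEVD-CHO caspase inhibitor wells for full effect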
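Material: reconstituted apoptosome with Apaf-1, cytochrome c, caspase-9, procaspase-3, dATP. Technique: Rh110 fluorescence intensity. Buffer or medium: pH 7.5 Hepes buffer with CHAPS, BSA, DTT. Times: 30 min plus 50 min, RT.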
MEKK2 mut-MEK5: signal of MEK5 binding to mutant human MEKK2 PB1 domain | bead flow cytometry, Alexa488-MEK5 binding to MEKK2 mutant | percent response, % at 10 µM | hit rate 0.35% among 290,000 | AID 1530; in the data active = percent response above about 24%, passing the limit was not always enough
Apaf-1 inh conf2: confirmation of Apaf-1 inhibitors; shares compounds with Apaf-1 inh; reconstituted apoptosome, caspase-3 DEVD-Rh110 fluorescence; inhibition, % at 20 µM; hit rate 25% among 1,800;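 active = mean inhibition of at least 40% at 20 µM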;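 note: plate controls were DMSO wells for no effect and DEVD-CHO caspase inhibitor control wells for full effect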
Rh110 interf inh: Rh110 signal interference in Apaf-1 inhibitor counter-screen; Rh110 fluorescence interference, quenched caspase reaction; activation (fluorescence interference), % at 20 µM; AID 504615; shares compounds with Apaf-1 inh; 1,800 tested, under 10 active;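 active = signal rise of 40% or more at 20 µM, treated as a fluorescence artifact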
Fluor interf inh: counter-screen for Apaf-1 inhibitors: fluorescence interference, dose response | shares compounds with Apaf-1 inh | fluorescence interference counterscreen, Apaf-1 assay format | IC50, µM | 460 tested, under 10 active; call rule not given here
Numbers without * were called inactive; . = no result shown.

SMILES	MEKK3 PB1 HTS	MEKK2 WT-MEK5	UBC13 polyUb	Apaf-1 inh	MEKK2 mut-MEK5	Apaf-1 inh conf2	Rh110 interf inh	others
COc1ccc(C)cc1NC(=O)c1ccccc1NS(=O)(=O)c1ccc(Cl)s1	103	101	-10	7	1	.	.
Cc1ccc(Cl)cc1N1CCN(C(=O)Cc2ccc(-n3c(=O)[nH]c4ccsc4c3=O)cc2)CC1	99	98	26	26	-2	.	.
O=C1C(NS(=O)(=O)c2ccccc2)=C(N2CCN(c3ccc(F)cc3)CC2)C(=O)c2ccccc21	103	101	-56	18	4	.	.
CCOc1ccc(/C=N/OCC(=O)NCc2ccc3c(c2)OCO3)cc1OC	100	106	-14	13	-3	.	.
CC1=CC(C)(C)N2C(=O)C(=Nc3ccc(O)cc3)c3cccc1c32	103	97	-28	90*	2	15	-3
Cc1ccc(C(=O)NC2(O)C(=O)c3ccccc3C2=O)cc1C	101	99	-39	97*	-3	93*	-5	Fluor interf inh=>100
CC(=O)c1cccc(NC(=O)CSc2ccc(-c3ccco3)nn2)c1	108	114	-5	45*	12	7	6
CC[C@]12c3[nH]c4ccc(OC)cc4c3CCN1C(=O)C(CC(=O)NC/C=C(\C)CCC=C(C)C)C[C@@H]2C(=O)N1CCN(C(=O)c2ccco2)CC1 (some centres undefined)	.	.	.	40*	.	25	6
Cc1[nH]n(-c2ccccc2)c(=O)c1/C=N/NC(=O)c1ccc(O)cc1O	103	103	-33	73*	6	84*	9	Fluor interf inh=>100
COc1ccc(NC(=O)c2c[nH]n3c(=O)cc(C4CCN(C(=O)OC(C)(C)C)CC4)nc23)cc1Cl	97	82	-51	42*	-18	31	8
O=c1[nH]c2cc3c(cc2cc1CN(Cc1ccc2c(c1)OCO2)Cc1nnnn1CC1CCCO1)OCO3 (centres undefined)	98	102	4	12	3	.	.
CC(=O)CC(c1ccccc1)S(=O)(=O)c1ccc([N+](=O)[O-])cc1 (centres undefined)	105	108	1	-1	1	.	.
CCS(=O)(=O)Nc1cccc(C2=NN(S(=O)(=O)c3ccc(C)cc3)C(c3cccs3)C2)c1 (centres undefined)	95	90	4	1	-3	.	.
CN(C)c1cc(Cl)c2nonc2c1N	96	96	-78	94*	-2	52*	3	Fluor interf inh=>100
CCn1cc(C(=O)OCC(=O)OC2CC(C)CCC2C(C)C)c(=O)c2ccc(C)nc21 (centres undefined)	110	106	8	48*	1	26	7
O=C(NC1(O)C(=O)c2ccccc2C1=O)c1ccc(C(F)(F)F)cc1	87	87	-38	96*	-12	98*	13	Fluor interf inh=>100
COc1cccc(C(=O)OCC(=O)NCCCc2ccccc2)c1	105	110	6	2	6	.	.
Cc1ccc(-c2nc3ccccc3c(=O)n2NC(=S)N(C)C)cc1	100	106	-7	2	0	.	.
CCOC(=O)c1c(C)n(C)c2ccc(OC)c(NC(=O)CN3CCN(C4CCCCC4)CC3)c12	99	102	8	-8	-5	.	.
Cc1coc2c1C(=O)C(=O)c1c-2ccc2c1CCCC2(C)C	96	99	-81	77*	0	59*	10	Fluor interf inh=>100
CCC(C(=O)NCCc1ccccc1OC)n1nc(C)c2c(C)n(-c3ccccc3)nc2c1=O (centres undefined)	101	100	-2	5	1	.	.
C=CCn1c(N)c(C(=O)Nc2ccccc2)c2nc3ccccc3nc21	82	93	15	67*	-6	33	15
CCOC(=O)C1CCCN(C2=C(NS(=O)(=O)c3ccc(Br)cc3)C(=O)c3ccccc3C2=O)C1 (centres undefined)	105	93	-84	67*	-1	48*	21
O=C(NCc1ccc2c(c1)OCO2)c1cccc(C(=O)NCc2ccc3c(c2)OCO3)c1	105	104	3	9	5	.	.
CCCCc1ccc(Nc2nc(CCC)cc(=O)[nH]2)cc1	110	101	11	40*	5	34	5
Cc1ccc(-n2c(O)c(/C=N/Nc3ccc(S(=O)(=O)N4CCOCC4)cc3[N+](=O)[O-])c3ccccc3c2=O)c(C)c1	106	99	-60	51*	-2	31	6
